From paper PMC8320611 (Current Research in Toxicology, 2020)
Blank lines part the entries; values can stand above or below the compound they belong to.

Tests used:
[1] = ref Hu et al., 2007; cited from earlier work
HT29 cells [2] = experiment: Comet assay; format: cell-based, human; conditions: for Total DNA strand breaks with FPG treatment (%-TI): HT29, 24 h, 10 or 100 μM, FPG treated, two independent experiments; for Background DNA-strand breaks (tail intensity): HT29, 24 h incubation, 10–100 μM, without FPG
Outline: (§1)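 Cells at 80–90% confluence, viability >80% by trypan blue (HepG2 in RPMI 1640, HT29 in DMEM; 5% FCS) were exposed 24 h to 10 or 100 μM test compound from DMSO stock diluted 1:1000. Controls were 0.1% DMSO and 10 J/m2 UVC. Slides were lysed overnight at 4 °C, then treated with FPG or buffer. Unwinding was pH 13.5, 20 min; electrophoresis 20 min, 25 V. Mean tail intensity was scored on 2 × 50 cells/slide. Without FPG: three independent experiments; with FPG: two, in duplicate.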

HepG2 cells [3] = experiment: Comet assay; format: cell-based, human; conditions: for Total DNA strand breaks with FPG treatment (%-TI): HepG2, 24 h, 10 or 100 μM, FPG treated, two independent experiments; for Background DNA-strand breaks (tail intensity): HepG2, 24 h incubation, 10–100 μM, without FPG
Outline: as §1

HepG2 cells [4] = experiment: Resazurin reduction assay; format: cell-based, human; conditions: HepG2, 1 h or 24 h incubation, 0–100 μM, vs negative control 1% DMSO
Outline: (§2)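 Cells were seeded at 180,000 per well (HepG2 in RPMI 1640, HT29 in DMEM; 5% FCS, 37 °C, 5% CO2). After 24 h they were exposed to 0.1, 1, 10 or 100 μM test compound for 1 h or 24 h, using DMSO stocks diluted 1:100, in triplicate. Controls were 0.1% SDS and 1% DMSO. Cells were washed and given resazurin for 1 h; fluorescence was read at 544/590 nm. Blank-subtracted values are % of DMSO control, mean ± SD of three experiments.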

HT29 cells [5] = experiment: Resazurin reduction assay; format: cell-based, human; conditions: HT29, 1 h or 24 h incubation, 0–100 μM, vs negative control 1% DMSO
Outline: as §2

[6] = tested on: human ovary carcinoma cell line ES-2; conditions: ES-2, 48 h incubation, at 1 mM; ref Liu et al., 2017; cited from earlier work
[7] = in vitro studies; ref Prasad, 2000; cited from earlier work
[8] = tested on: HT29 clone 19A human colon tumor cells; conditions: ref Pool-Zobel et al., 2000, cited from earlier work; for DNA strand breaks (comet assay): 15 min incubation, 100 μM END and ENL
[9] = tested on: extracellular vascular endothelial growth factor (VEGF); conditions: in vivo, mice with established human breast cancer; ref Dabrosin et al., 2002; cited from earlier work
[10] = tested on: microbiota from human faeces; conditions: incubation with microbiota from human faeces for 24 h; ref Heinonen et al., 2001; cited from earlier work
[11] = stated in the introduction, no reference given; cited from earlier work
[12] = tested on: human myelocytic HL-60 leukemia cancer cells; conditions: HL-60, incubation with 0.5–40 μM; ref Park et al., 2008; cited from earlier work

Total DNA strand breaks with FPG treatment (%-TI) (HT29 cells [2]): No modulation
Background DNA-strand breaks (tail intensity) (HT29 cells [2]): No significant modulation
Total DNA strand breaks with FPG treatment (%-TI) (HepG2 cells [3]): No modulation
Background DNA-strand breaks (tail intensity) (HepG2 cells [3]): No significant modulation
Relative vitality (HepG2 cells [4]): no significant reductions
Relative vitality (HT29 cells [5]): no significant reductions
Compound: OC[C@H](Cc1cccc(O)c1)[C@H](CO)Cc1cccc(O)c1 [END, (2R,3R)-2,3-bis[(3-hydroxyphenyl)methyl]butane-1,4-diol]
Protection against DNA damage and lipid peroxidation [1]: protect against DNA damage and lipid peroxidation
Vitality [6]: significant decrease in vitality
Levels of reactive oxygen species (antioxidant effect) [7]: reduce the levels of reactive oxygen species
DNA strand breaks (comet assay) [8]: no differences to the negative control
Oxidised pyrimidine DNA bases [8]: reduced

Total DNA strand breaks with FPG treatment (%-TI) (HT29 cells [2]): no significant modulation
Background DNA-strand breaks (tail intensity) (HT29 cells [2]): No significant modulation
Total DNA strand breaks with FPG treatment (%-TI) (HepG2 cells [3]): no significant modulation
Background DNA-strand breaks (tail intensity) (HepG2 cells [3]): No significant modulation
Relative vitality (HepG2 cells [4]): no significant reductions
Relative vitality (HT29 cells [5]): no significant reductions
Compound: O=C1OC[C@H](Cc2cccc(O)c2)[C@H]1Cc1cccc(O)c1 [ENL, (3R,4R)-3,4-bis[(3-hydroxyphenyl)methyl]oxolan-2-one]
Protection against DNA damage and lipid peroxidation [1]: protect against DNA damage and lipid peroxidation
Vitality [6]: significant decrease in vitality
Levels of reactive oxygen species (antioxidant effect) [7]: reduce the levels of reactive oxygen species
Extracellular VEGF [9]: suppressed
DNA strand breaks (comet assay) [8]: no differences to the negative control
Oxidised pyrimidine DNA bases [8]: reduced
Oxidized purine DNA bases [8]: had such an impact

Compound: COc1cc([C@H]2OC[C@H]3[C@@H]2CO[C@@H]3c2ccc(O[C@@H]3O[C@H](CO)[C@@H](O)[C@H](O)[C@H]3O)c(OC)c2)ccc1O[C@@H]1O[C@H](CO)[C@@H](O)[C@H](O)[C@H]1O [Pin-DG, pinoresinol diglycoside]
Conversion into END and ENL [10]: 55%

Compound: COc1cc(C[C@@H](CO)[C@H](CO)Cc2ccc(O)c(OC)c2)ccc1O [Seco, secoisolariciresinol]
Protection against DNA damage and lipid peroxidation [1]: protect against DNA damage and lipid peroxidation
Levels of reactive oxygen species (antioxidant effect) [7]: reduce the levels of reactive oxygen species
Conversion into END and ENL [10]: 72%

Compound: COc1cc(C[C@@H](CO[C@@H]2O[C@H](CO)[C@@H](O)[C@H](O)[C@H]2O)[C@H](CO[C@@H]2O[C@H](CO)[C@@H](O)[C@H](O)[C@H]2O)Cc2ccc(O)c(OC)c2)ccc1O [Seco-DG, seco-diglycoside]
Solubility in water [11]: highly soluble

Relative vitality (HepG2 cells [4]): no significant reductions
Relative vitality (HT29 cells [5]): no significant reductions
Compound: COc1cc([C@H]2OC[C@H]3[C@@H]2CO[C@@H]3c2cc(OC)c(O)c(OC)c2)cc(OC)c1O [Syr, 4,4′-(1S,3aR,4S,6aR)-Tetrahydro-1H,3H-furo[3,4-c]furan-1,4-diylbis(2,6-dimethoxy-phenol)]
Cell vitality (MTT assay) [12]: significant concentration-dependent decrease

Compound: O=c1c(-c2ccc(O)cc2)coc2cc(O)cc(O)c12 [genistein, reference compound]
DNA strand breaks (comet assay) [8]: induced highly significant
